According to ChEMBL document CHEMBL1134532, “Reversible carnitine palmitoyltransferase inhibitors with broad chemical diversity as potential antidiabetic agents” (J Med Chem, 2001):

Legend:
[1] = biological target: T1, Carnitine O-palmitoyltransferase 1, muscle isoform (Rattus norvegicus, UniProt Q63704); experiment: Inhibitory activity against rat heart mitochondrial carnitine palmitoyltransferase 1b using [14C]palmitoyl-CoA as radioligand
T1 sequence (Q63704 whole entry): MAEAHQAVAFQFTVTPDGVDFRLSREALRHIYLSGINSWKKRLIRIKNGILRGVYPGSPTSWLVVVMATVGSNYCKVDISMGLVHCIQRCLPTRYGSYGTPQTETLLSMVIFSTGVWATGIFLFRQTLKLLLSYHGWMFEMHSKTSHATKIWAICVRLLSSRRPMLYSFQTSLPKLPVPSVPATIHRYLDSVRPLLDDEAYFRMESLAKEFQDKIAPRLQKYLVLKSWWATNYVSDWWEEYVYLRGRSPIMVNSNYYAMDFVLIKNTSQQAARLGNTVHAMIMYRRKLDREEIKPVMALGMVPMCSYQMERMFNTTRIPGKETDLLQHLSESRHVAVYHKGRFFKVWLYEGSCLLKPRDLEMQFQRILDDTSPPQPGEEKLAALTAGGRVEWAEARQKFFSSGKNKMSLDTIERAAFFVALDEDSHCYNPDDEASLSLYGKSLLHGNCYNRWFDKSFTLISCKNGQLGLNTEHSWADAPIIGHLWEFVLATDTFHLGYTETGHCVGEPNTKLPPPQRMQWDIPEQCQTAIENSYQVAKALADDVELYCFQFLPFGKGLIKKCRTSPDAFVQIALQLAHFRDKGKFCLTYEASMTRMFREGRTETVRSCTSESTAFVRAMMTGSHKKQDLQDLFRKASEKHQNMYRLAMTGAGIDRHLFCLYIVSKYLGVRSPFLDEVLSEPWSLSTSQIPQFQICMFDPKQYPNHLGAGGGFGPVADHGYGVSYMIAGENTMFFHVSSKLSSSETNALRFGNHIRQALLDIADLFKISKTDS
How it was run: (§1)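 Performed on intact rat mitochondria: liver for L-CPT I, heart for M-CPT I. IC50 in µM calculated from the inhibition curve. Values are means of two determinations in triplicate, with variation between experiments under 8%.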

[2] = biological target: T2, Carnitine O-palmitoyltransferase 1, liver isoform (Rattus norvegicus, UniProt P32198); experiment: Inhibition of rat liver mitochondrial carnitine palmitoyltransferase 1 using [14C]palmitoyl-CoA radioligand; how it was run: as §1
T2 sequence (P32198 whole entry): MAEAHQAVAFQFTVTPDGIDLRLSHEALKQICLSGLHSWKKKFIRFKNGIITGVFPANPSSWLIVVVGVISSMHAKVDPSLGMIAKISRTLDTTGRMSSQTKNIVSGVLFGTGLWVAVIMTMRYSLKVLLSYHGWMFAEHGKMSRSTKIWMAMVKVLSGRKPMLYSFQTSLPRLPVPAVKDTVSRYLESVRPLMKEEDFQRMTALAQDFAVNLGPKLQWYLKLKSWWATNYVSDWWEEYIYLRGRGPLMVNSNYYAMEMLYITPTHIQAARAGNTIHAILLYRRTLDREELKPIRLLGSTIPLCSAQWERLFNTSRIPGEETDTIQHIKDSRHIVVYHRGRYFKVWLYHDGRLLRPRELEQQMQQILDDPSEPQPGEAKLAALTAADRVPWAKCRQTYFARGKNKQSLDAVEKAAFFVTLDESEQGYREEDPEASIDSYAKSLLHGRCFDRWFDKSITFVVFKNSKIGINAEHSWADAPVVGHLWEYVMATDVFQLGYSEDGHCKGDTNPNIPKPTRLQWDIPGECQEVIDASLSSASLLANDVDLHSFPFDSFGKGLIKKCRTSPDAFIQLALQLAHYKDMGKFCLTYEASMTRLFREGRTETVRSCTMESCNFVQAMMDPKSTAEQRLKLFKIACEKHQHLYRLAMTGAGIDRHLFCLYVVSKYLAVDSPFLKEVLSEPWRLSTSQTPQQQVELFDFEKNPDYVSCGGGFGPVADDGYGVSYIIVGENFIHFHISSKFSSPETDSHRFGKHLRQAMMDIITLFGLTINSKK

IC50 [1] [µM]	IC50 [2] [µM]	Structure (SMILES)
> 10	6	CCCCCCCCCCCNS(=O)(=O)N[C@@H](CC(=O)[O-])C[N+](C)(C)C
3.4	0.7	CCCCCCCCCCCCS(=O)(=O)N[C@H](CC(=O)[O-])C[N+](C)(C)C
5.8	0.8	CCCCCCCCCCCNS(=O)(=O)N[C@H](CC(=O)[O-])C[N+](C)(C)C
> 10	6	CCCCCCCCCCCCS(=O)(=O)N[C@@H](CC(=O)[O-])C[N+](C)(C)C
	> 300	CCCCCCCCCNC(=O)OC(C[n+]1ccccc1)CP(=O)(O)O (centres undefined)
	> 300	CCCCCCCCCNC(=O)OC(CC(=O)[O-])C[P+](C)(C)C (centres undefined)
	> 300	CCCCCCCCCCCCCCOC(=O)OC(CC(=O)[O-])C[N+]12CCC(CC1)CC2 (centres undefined)
	230	CCCCCCCCCCCCCCNC(CC(=O)[O-])C[N+](C)(C)C (centres undefined)
	> 300	CCCCCCCCCOC(=O)OC(CC(=O)O)C[N+](C)(C)C (centres undefined)
	47	CCCCCCCCCCCCCCOC(CC(=O)[O-])C[N+](C)(C)C (centres undefined)
	> 300	CCCCCCCCCNC(=O)OC(CC(=O)[O-])C[N+](C)(C)C (centres undefined)
	> 300	CCCCCCCCNC(CC(=O)[O-])C[N+](C)(C)C (centres undefined)
	> 300	CCCCCCCCCCCCCCOC(=O)OC(C[N+]12CCC(CC1)CC2)CP(=O)([O-])O (centres undefined)
	> 300	CCCCCCCCCCCCCCOC(Cc1nn[n-]n1)C[N+](C)(C)C (centres undefined)
3.8	2.3	CCCCCCCCCNS(=O)(=O)NC(CC(=O)[O-])C[N+](C)(C)C (centres undefined)
83.2	19.5	CCCCCCCCCNC(=O)NC(CC(=O)[O-])C[N+](C)(C)C (centres undefined)
211	22.3	CCCCCCCCOC(=O)NC(CC(=O)[O-])C[N+](C)(C)C (centres undefined)
	> 300	CCCCCCCCOC(CC(=O)[O-])C[N+](C)(C)C (centres undefined)
	122	CCCCCCCCCNC(=S)NC(CC(=O)[O-])C[N+](C)(C)C (centres undefined)
2.3	1.6	CCCCCCCCCCS(=O)(=O)NC(CC(=O)[O-])C[N+](C)(C)C (centres undefined)
	> 300	CCCCCCCCCNC(=O)OC(C[N+](C)(C)C)CP(=O)([O-])O (centres undefined)
